# Measured values taken from paper PMC8605766 (ACS chemical neuroscience, 2021).
# “And” between values parts separate entries of the source, which are not always exact repeats. Equal entries are not always repeated.
# Tests used:
# MS patients = conditions: particularly deep gray matter structures; cited from earlier work
# [1] = biological target: recombinant human S1PR1 (hS1PR1) membranes (Homo sapiens, UniProt P21453); test: Competition binding assay against [^3H]CS1P1 with recombinant hS1PR1 membranes; conditions: displacement of 8 nM [^3H]CS1P1, recombinant hS1PR1 membranes
# Chain of recombinant human S1PR1 (hS1PR1) membranes (P21453 whole entry): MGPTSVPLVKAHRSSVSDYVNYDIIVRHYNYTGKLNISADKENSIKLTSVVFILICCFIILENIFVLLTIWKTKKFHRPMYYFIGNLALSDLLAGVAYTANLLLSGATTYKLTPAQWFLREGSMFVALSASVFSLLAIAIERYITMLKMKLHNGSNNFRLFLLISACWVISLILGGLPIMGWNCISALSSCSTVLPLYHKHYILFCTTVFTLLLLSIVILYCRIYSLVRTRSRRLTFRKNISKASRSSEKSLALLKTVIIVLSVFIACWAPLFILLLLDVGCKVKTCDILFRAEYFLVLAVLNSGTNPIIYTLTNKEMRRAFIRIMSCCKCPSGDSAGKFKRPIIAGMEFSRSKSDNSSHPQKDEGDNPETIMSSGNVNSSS
# S1PR1 = S1PR1 (Rattus norvegicus, UniProt P48303); test: In vitro autoradiography of [^3H]CS1P1 in the rat brain and spinal cord; format: binding; conditions: 10 μM NIBR-0213
# Chain of S1PR1 (P48303 whole entry): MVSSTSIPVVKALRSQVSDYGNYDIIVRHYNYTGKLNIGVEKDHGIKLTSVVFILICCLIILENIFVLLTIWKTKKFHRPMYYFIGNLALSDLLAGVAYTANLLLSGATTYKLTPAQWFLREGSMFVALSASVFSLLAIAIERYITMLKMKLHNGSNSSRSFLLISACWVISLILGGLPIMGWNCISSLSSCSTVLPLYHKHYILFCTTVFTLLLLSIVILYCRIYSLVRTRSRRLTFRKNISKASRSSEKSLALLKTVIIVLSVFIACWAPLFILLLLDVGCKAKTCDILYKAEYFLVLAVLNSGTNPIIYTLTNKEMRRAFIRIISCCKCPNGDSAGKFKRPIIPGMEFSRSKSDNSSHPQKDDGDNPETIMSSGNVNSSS
# How it was run: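 Frozen 14 μm sections from adult SD rat brain and spinal cord, pre-incubated 5 min at RT in HBSS with 10 mM HEPES, 5 mM MgCl₂, 0.2% BSA, 0.1 mM EDTA, pH 7.4. Labelled with 0.5 nM radioligand, 1 h at RT with shaking. […] Washed 3 × 5 min, ice-cold water dip, air-dried overnight. Film exposure 15 days with tritium standards. Specific binding = total − nonspecific in randomly chosen ROIs.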
compound,measurement,setting,value
CCCCCCCCc1ccc(CCC(N)(CO)CO)cc1 [fingolimod],effect on brain atrophy,MS patients,reduced brain atrophy
"CCCCCCCCCCCCC/C=C/[C@@H](O)[C@@H](N)COP(=O)(O)O [S1P, Sphingosine-1-phosphate]",Ki,[1],< 10 nM and 5.7 nM
Cc1cc([C@@H](C)Nc2cccc(-c3cc(C)c(C(=O)N[C@@H](C)C(=O)O)c(C)c3)c2)ccc1Cl [NIBR-0213],blocking of [^3H]CS1P1 radioactivity,S1PR1,can be blocked
